Results: ChEMBL document CHEMBL1165950, “Design and synthesis of new potent anticancer pyrazoles with high FLT3 kinase inhibitory selectivity” (Bioorg Med Chem, 2010)

Legend:
Type in all cases: functional
NCI-H322M = assay: Cytotoxicity against human NCI-H322M cells assessed as cell growth at 0.01 uM after 48 hrs by sulforhodamine B assay; conditions: read-out: Activity
MOLT-4 [1] = assay: Cytotoxicity against human MOLT4 cells assessed as cell growth at 10 uM; conditions: read-out: Activity
Procedure, shortened: (§1)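 NCI-60 screen: cells grown in RPMI 1640 with 5% FBS and 2 mM L-glutamine, plated at 5000–40,000 cells/well according to doubling time, and preincubated 24 h at 37 °C, 5% CO2. The single 10 µM dose (DMSO stock) was added, then incubated 48 h. Cells were TCA-fixed and stained with 0.4% SRB, read at 515 nm, and growth % calculated against time-zero and control plates.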

HL-60(TB) = assay: Cytotoxicity against human HL-60(TB) cells assessed as cell growth at 0.001 uM after 48 hrs by sulforhodamine B assay; conditions: HL-60, 48 h, read-out: Activity
Procedure, shortened: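 NCI 60-cell panel. Cells are grown in RPMI 1640 with 5% FBS and 2 mM L-glutamine, seeded at 5000–40,000 cells/well according to doubling time, and preincubated 24 h. Time-zero plates are TCA-fixed. Compound from DMSO stock is given at five 10-fold or 1/2-log concentrations for 48 h at 37 °C, 5% CO2. Suspension cells are fixed with 80% TCA (final 16%) and SRB-stained, with absorbance at 515 nm. Percent growth is derived from Tz, control and test readings.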

CCRF-CEM [2] = assay: Cytotoxicity against human CCRF-CEM cells assessed as cell growth at 1 uM after 48 hrs by sulforhodamine B assay; conditions: read-out: Activity
Procedure, shortened: (§2)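 NCI-60 five-dose screen. Cells were grown in RPMI 1640 with 5% FBS and 2 mM L-glutamine, plated at 5000–40,000 cells/well and preincubated for 24 h. Time-zero plates were TCA-fixed. DMSO-solubilized drug was added at five concentrations (10-fold or ½-log serial dilutions) for 48 h at 37 °C, 5% CO2. Cells were TCA-fixed, stained with 0.4% SRB and read at 515 nm. Percent growth used time-zero, control and test absorbances.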

MDA-MB-231 [3] = assay: Cytotoxicity against human MDA-MB-231 cells assessed as cell growth at 100 nM after 48 hrs by sulforhodamine B assay; conditions: MDA-MB-231, 48 h, read-out: Activity
T47D = assay: Cytotoxicity against human T47D cells assessed as cell growth at 100 nM after 48 hrs by sulforhodamine B assay; conditions: read-out: Activity
MDA-MB-468 [4] = assay: Growth inhibition of human MDA-MB-468 cells after 48 hrs by sulforhodamine B assay; conditions: MDA-MB-468, 48 h
Procedure, shortened: (§3)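 NCI 60-cell screen, five-dose mode. Cells grown in RPMI 1640 with 5% FBS and 2 mM L-glutamine and plated at 5000-40,000 cells/well according to doubling time. After 24 h preincubation, a Tz plate was TCA-fixed. Five concentrations (10-fold or 1/2 log dilutions) were applied for 48 h at 37 °C. SRB staining read at 515 nm. IC50 taken from [(Ti-Tz)/(C-Tz)]×100 = 50.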

MDA-MB-231 [5] = assay: Growth inhibition of human MDA-MB-231 cells after 48 hrs by sulforhodamine B assay; conditions: MDA-MB-231, 48 h; procedure, shortened: as §3
DU-145 = assay: Cytotoxicity against human DU145 cells assessed as cell growth at 100 nM after 48 hrs by sulforhodamine B assay; conditions: DU-145, 48 h, read-out: Activity
SNB-19 [6] = assay: Cytotoxicity against human SNB19 cells assessed as cell growth at 0.001 uM after 48 hrs by sulforhodamine B assay; conditions: SNB-19, 48 h, read-out: Activity
COLO 205 = assay: Cytotoxicity against human COLO205 cells assessed as cell growth at 0.01 uM after 48 hrs by sulforhodamine B assay; conditions: COLO 205, 48 h, read-out: Activity; procedure, shortened: as §2
[7] = Cytotoxicity against human RPMI8266 cells assessed as cell growth at 1 uM after 48 hrs by sulforhodamine B assay; conditions: read-out: Activity
CCRF-CEM [8] = assay: Cytotoxicity against human CCRF-CEM cells assessed as cell growth at 0.01 uM after 48 hrs by sulforhodamine B assay; conditions: read-out: Activity; procedure, shortened: as §2
HT-29 = assay: Cytotoxicity against human HT-29 cells assessed as cell growth at 100 nM after 48 hrs by sulforhodamine B assay; conditions: HT-29, 48 h, read-out: Activity
A549 [9] = assay: Cytotoxicity against human A549 cells assessed as cell growth at 0.01 uM after 48 hrs by sulforhodamine B assay; conditions: A549, 48 h, read-out: Activity; procedure, shortened: as §2
SK-MEL-2 = assay: Cytotoxicity against human SK-MEL-2 cells assessed as cell growth at 0.001 uM after 48 hrs by sulforhodamine B assay; conditions: SK-MEL-2, 48 h, read-out: Activity
A549 [10] = assay: Cytotoxicity against human A549 cells assessed as cell growth at 10 uM after 48 hrs by sulforhodamine B assay; conditions: A549, 48 h, read-out: Activity; procedure, shortened: as §2
HOP-92 = assay: Cytotoxicity against human HOP92 cells assessed as cell growth at 100 nM after 48 hrs by sulforhodamine B assay; conditions: HOP-92, 48 h, read-out: Activity
MOLT-4 [11] = assay: Cytotoxicity against human MOLT4 cells assessed as cell growth at 10 uM after 48 hrs by sulforhodamine B assay; conditions: MOLT-4, 48 h, read-out: Activity
EKVX = assay: Cytotoxicity against human EKVX cells assessed as cell growth at 1 uM after 48 hrs by sulforhodamine B assay; conditions: read-out: Activity
HCT-15 = assay: Cytotoxicity against human HCT15 cells assessed as cell growth at 0.01 uM after 48 hrs by sulforhodamine B assay; conditions: HCT-15, 48 h, read-out: Activity
MDA-MB-468 [12] = assay: Cytotoxicity against human MDA-MB-468 cells assessed as cell growth at 0.01 uM after 48 hrs by sulforhodamine B assay; conditions: MDA-MB-468, 48 h, read-out: Activity
SNB-19 [13] = assay: Cytotoxicity against human SNB19 cells assessed as cell growth at 10 uM; conditions: read-out: Activity; procedure, shortened: as §1
K562 = assay: Growth inhibition of human K562 cells after 48 hrs by sulforhodamine B assay; conditions: K562, 48 h; procedure, shortened: as §3
ACHN [14] = assay: Cytotoxicity against human ACHN cells assessed as cell growth at 10 uM; conditions: read-out: Activity
Procedure, shortened: (§4)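 Single-dose NCI-60 screen at 10 µM. Cells were grown in RPMI 1640 with 5% FBS and 2 mM L-glutamine, then treated for 48 h at 37 °C. Protein was measured by SRB staining with absorbance at 515 nm. Percentage growth was recorded, and inhibition percentage was calculated as 100 minus growth percentage.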

MDA-MB-231 [15] = assay: Cytotoxicity against human MDA-MB-231 cells assessed as cell growth at 10 uM after 48 hrs by sulforhodamine B assay; conditions: MDA-MB-231, 48 h, read-out: Activity
A549 [16] = assay: Cytotoxicity against human A549 cells assessed as cell growth at 10 uM; conditions: read-out: Activity; procedure, shortened: as §4
ACHN [17] = assay: Cytotoxicity against human ACHN cells assessed as cell growth at 1 uM after 48 hrs by sulforhodamine B assay; conditions: read-out: Activity; procedure, shortened: as §2
SNB-19 [18] = assay: Cytotoxicity against human SNB19 cells assessed as cell growth at 0.01 uM after 48 hrs by sulforhodamine B assay; conditions: SNB-19, 48 h, read-out: Activity

Row | SMILES | growth at 0.01 µM (NCI-H322M) [%] | growth at 10 µM (MOLT-4 [1]) [%] | growth at 0.001 µM (HL-60(TB)) [%] | growth at 1 µM (CCRF-CEM [2]) [%] | growth at 0.1 µM (MDA-MB-231 [3]) [%] | growth at 0.1 µM (T47D) [%] | GI50 (MDA-MB-468 [4]) [nM] | LC50 (concentration giving 50% net cell kill) (MDA-MB-468 [4]) [nM] | TGI (MDA-MB-468 [4]) [nM] | GI50 (MDA-MB-231 [5]) [nM] | LC50 (MDA-MB-231 [5]) [nM] | growth at 0.1 µM (DU-145) [%] | growth at 0.001 µM (SNB-19 [6]) [%] | growth at 0.01 µM (COLO 205) [%] | growth at 1 µM [7] [%] | growth at 0.01 µM (CCRF-CEM [8]) [%] | growth at 0.1 µM (HT-29) [%] | growth at 0.01 µM (A549 [9]) [%] | growth at 0.001 µM (SK-MEL-2) [%] | growth at 10 µM (A549 [10]) [%] | other results
1 | COc1cc(C)cc(-c2nn(CC#N)cc2-c2ccnc(-c3ccc(N(C)C)cc3)c2)c1 | 108 | 16 | 97 | 16 | 52 | 24 | 181 | 7240 | 635 | 1090 | > 100000 | 2 | 102 | 116 | 1 | 100 | 25 | 97 | 117 | -6 | growth at 0.1 µM (HOP-92): 35%; growth at 10 µM (MOLT-4 [11]): 1%; growth at 1 µM (EKVX): 28%; growth at 0.01 µM (HCT-15): 92%; growth at 0.01 µM (MDA-MB-468 [12]): 74%; growth at 10 µM (SNB-19 [13]): 15.9%; GI50 (K562): 161 nM; LC50 (50% net cell kill) (K562): > 100000 nM; TGI (K562): > 100000 nM; growth at 10 µM (ACHN [14]): 16%; growth at 10 µM (MDA-MB-231 [15]): 4%; growth at 10 µM (A549 [16]): 21.1%; growth at 1 µM (ACHN [17]): 2%; growth at 0.01 µM (SNB-19 [18]): 97%
2 | COc1cc(C)cc(-c2c(-c3ccnc(-c4ccc(C(C)=O)cc4)c3)cnn2CC#N)c1 | 95 | 58 | 101 | 12 | 86 | 87 | 1430 | 2130 | 3870 | 3630 | > 100000 | 89 | 102 | 102 | -4 | 93 | 95 | 84 | 92 | 30 | TGI (MDA-MB-231 [5]): > 100000 nM; growth at 0.1 µM (HOP-92): 61%; growth at 10 µM (MOLT-4 [11]): 14%; growth at 1 µM (EKVX): 37%; growth at 0.01 µM (HCT-15): 95%; growth at 0.01 µM (MDA-MB-468 [12]): 84%; growth at 10 µM (SNB-19 [13]): 73.7%; GI50 (K562): 795 nM; LC50 (50% net cell kill) (K562): > 100000 nM; TGI (K562): > 100000 nM; growth at 10 µM (ACHN [14]): 70%; growth at 10 µM (MDA-MB-231 [15]): 26%; growth at 10 µM (A549 [16]): 91.4%; growth at 1 µM (ACHN [17]): 21%; growth at 0.01 µM (SNB-19 [18]): 102%
